According to ChEMBL document CHEMBL4699422, “Synthesis and initial pharmacology of dual-targeting ligands for putative complexes of integrin alphaVbeta3 and PAR2” (RSC Med Chem, 2020):
pEC50: −log10 of the molar value. Calls of active or inactive are those of the source. The calls are words filed in the database; no cut-off is given here. Where a SMILES comes first, the peptide text is derived from it. [ ]: non-standard residue; d: D form. The star is where a group is joined. X1 = COCc1cn(CCOCCOCCOCCOCCOCCOCCN*)nn1; Orn = NCCC[C@H](N)C(=O)O; 2Furoyl = O=C(c1ccco1)*

Columns and labels:
[1] = molecular target: T1, Proteinase-activated receptor 2 (Homo sapiens, UniProt P55085); assay: Agonist activity at PAR2 in human EA.hy926 cells assessed as stimulation of calcium mobilization by Fluo-4-AM dye-based FLIPR assay; assay type: functional, cell-based, EA.hy 926
T1 sequence (P55085 whole entry): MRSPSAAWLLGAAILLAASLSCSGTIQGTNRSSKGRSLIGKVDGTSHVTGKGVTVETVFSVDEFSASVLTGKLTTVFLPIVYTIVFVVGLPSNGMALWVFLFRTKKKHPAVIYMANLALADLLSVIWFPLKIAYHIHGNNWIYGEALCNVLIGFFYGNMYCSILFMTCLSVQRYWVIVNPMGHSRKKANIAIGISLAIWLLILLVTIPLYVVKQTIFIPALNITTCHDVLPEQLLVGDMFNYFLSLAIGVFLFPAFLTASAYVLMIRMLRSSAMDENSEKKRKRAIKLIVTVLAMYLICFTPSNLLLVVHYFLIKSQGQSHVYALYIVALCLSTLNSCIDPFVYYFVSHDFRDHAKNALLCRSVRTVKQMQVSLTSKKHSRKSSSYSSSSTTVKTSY
Summary of the method: (§1)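 EA.hy926 cells, passages 7–9, grown in DMEM (4.5 g/L glucose, 4 mM L-glutamine, 1 mM pyruvate, FBS, pen/strep). Calcium read on plate reader as normalized ΔRFU over basal. %Stimulation relative to 100 μM SLIGKV-NH₂ (100%). Curves fitted by 4-variable non-linear regression.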

[2] = molecular target: T1, Proteinase-activated receptor 2; assay: (§2) Agonist activity at PAR2 in human EA.hy926 cells assessed as stimulation of calcium mobilization preincubated for 2 hrs with LPS and 30 mins with cRGD followed by compound addition by Fluo-4-AM dye-based FLIPR assay; assay type: functional, cell-based, EA.hy 926
[3] = molecular target: T2, Integrin alpha-V/beta-3 (Homo sapiens) (UniProt P05106+P06756); assay: Inhibition of Alexa Fluor 647 labelled fibronectin binding to integrin alphavbeta3 receptor (unknown origin) expressed in HEK293FT cells at 5 uM preincubated for 10 mins followed by fibronectin addition and measured after 30 mins by flow cytometric analysis; assay type: cell-based; details: filed as antagonist, time 40.0 min
Summary of the method: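 HEK293FT co-transfected with αV and β3 constructs (≥24 h), in HBSGB (20 mM HEPES pH 7.4, 150 mM NaCl, 5.5 mM glucose, 1% BSA). Cells ± 5 or 50 μM ligand 10 min at 25 °C in 0.2 mM CaCl₂/2 mM MnCl₂ (activating), then Alexa647-Fn (15 μg/mL) plus Alexa488 anti-β3 AP3, 30 min at 25 °C. Resting control in 1 mM Ca²⁺/1 mM Mg²⁺. Flow cytometry on AP3-positive cells; Fn MFI expressed as % of AP3 MFI.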

[4] = molecular target: T1, Proteinase-activated receptor 2; assay: (§3) Agonist activity at PAR2 in human EA.hy926 cells assessed as stimulation of calcium mobilization preincubated for 2 hrs with LPS followed by compound addition in absence of cRGD by Fluo-4-AM dye-based FLIPR assay; assay type: functional, cell-based, EA.hy 926
[5] = molecular target: T2, Integrin alpha-V/beta-3 (Homo sapiens); assay: Antagonist activity at integrin alphavbeta3 receptor in HUVEC cells assessed as inhibition of cell adhesion to human vitronectin at 50 uM preincubated for 30 mins followed by transferring to vitronectin coated plates and measured after 1 hr by DAPI staining based inverted fluorescence microscopic analysis; details: filed as antagonist, time 90.0 min
Summary of the method: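 Wells coated overnight at 4 °C with 20 μg/mL human vitronectin in PBS pH 7.4, blocked with 1% BSA 1 h at 37 °C. HUVEC washed, in DMEM, treated ± 50 μM ligand 30 min at 25 °C, seeded, 1 h at 37 °C. Washed 3× PBS, fixed 3.7% formaldehyde 5 min, nuclei DAPI-stained (5 μg/mL), imaged at 10×.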

[6] = molecular target: T1, Proteinase-activated receptor 2; assay: (§4) Agonist activity at PAR2 in human EA.hy926 cells assessed as stimulation of calcium mobilization treated with cRGD for 30 mins prior to compound addition by Fluo-4-AM dye-based FLIPR assay; assay type: functional, cell-based, EA.hy 926; summary of the method: as §1
[7] = molecular target: Proteinase-activated receptor 2 (Homo sapiens) (UniProt P55085); assay: as §2; assay type: functional, cell-based; details: EA.hy 926, filed as agonist
[8] = molecular target: Proteinase-activated receptor 2 (Homo sapiens) (UniProt P55085); assay: as §3; assay type: functional, cell-based; details: EA.hy 926, filed as agonist
[9] = molecular target: Proteinase-activated receptor 2 (Homo sapiens) (UniProt P55085); assay: as §4; assay type: functional, cell-based; details: EA.hy 926, filed as agonist; summary of the method: as §1

pEC50 [1] | inhibition [5] | SMILES | also measured
6.05 | – | COCc1cn(CCOCCOCCOCCOCCOCCOCCNC(=O)[C@@H](NC(=O)[C@H](CC2CCCCC2)NC(=O)c2ccno2)C2CCCCC2)nn1 | –
5.60 | Active | N=C(N)NCCC[C@@H]1NC[C@H](Cc2cn(CCOCCOCCOCCOCCOCCOCCOCCOCCOCCOCCOCCOCCOCCOCCOCCOCCOCCOCCOCCOCCOCCOCCOCCNC(=O)[C@@H](NC(=O)[C@H](CC3CCCCC3)NC(=O)c3ccno3)C3CCCCC3)nn2)NC(=O)[C@@H](Cc2ccccc2)NC(=O)[C@H](CC(=O)O)NC(=O)CNC1=O | pEC50 [2]: 5.92; inhibition [3]: Active; pEC50 [4]: 5.46; pEC50 [6]: 5.92
7.21 | – | CC[C@H](C)[C@H](NC(=O)[C@H](CC(C)C)NC(=O)c1ccco1)C(=O)NCC(=O)N[C@@H](CCCNC(=N)N)C(=O)N[C@@H](CC(C)C)C(=O)N[C@@H](CCCN)C(=O)NCCOCCOCCOCCOCCOCCOCCOCCOCCn1cc(C[C@H]2CN[C@@H](CCCNC(=N)N)C(=O)NCC(=O)N[C@@H](CC(=O)O)C(=O)N[C@H](Cc3ccccc3)C(=O)N2)nn1 | –
6.89 | Active | CC[C@H](C)[C@H](NC(=O)[C@H](CC(C)C)NC(=O)c1ccco1)C(=O)NCC(=O)N[C@@H](CCCNC(=N)N)C(=O)N[C@@H](CC(C)C)C(=O)N[C@@H](CCCN)C(=O)NCCOCCOCCOCCOCCOCCOCCOCCOCCOCCOCCOCCOCCOCCOCCOCCOCCOCCOCCOCCOCCOCCOCCOCCn1cc(C[C@H]2CN[C@@H](CCCNC(=N)N)C(=O)NCC(=O)N[C@@H](CC(=O)O)C(=O)N[C@H](Cc3ccccc3)C(=O)N2)nn1 | inhibition [3]: Active
6.46 | – | CC[C@H](C)[C@H](NC(=O)[C@H](CC(C)C)NC(=O)c1ccco1)C(=O)NCC(=O)N[C@@H](CCCN=C(N)N)C(=O)N[C@@H](CC(C)C)C(=O)N[C@@H](CCCN)C(N)=O (2Furoyl-LIGRL[Orn]-NH2) | –
7.14 | – | CC[C@H](C)[C@H](NC(=O)[C@H](CC(C)C)NC(=O)c1ccco1)C(=O)NCC(=O)N[C@@H](CCCNC(=N)N)C(=O)N[C@@H](CC(C)C)C(=O)N[C@@H](CCCN)C(=O)NCCOCCOCCOCCOCCOCCOCCn1cc(COC)nn1 (2Furoyl-LIGRL[Orn]-X1) | –
5.92 | Active | COc1ccnc(NCCCOc2ccc(C[C@@H](CC(=O)O)NC(=O)c3ccc(OCc4cn(CCOCCOCCOCCOCCOCCOCCNC(=O)[C@@H](NC(=O)[C@H](CC5CCCCC5)NC(=O)c5ccno5)C5CCCCC5)nn4)cc3)cc2)c1 | Activity [7]: Active; Activity [8]: Active; Activity [9]: Active
